In brackets after ≈: the same amount, converted by molar mass.
How the values were obtained:
Assay type in all cases: functional
Streptococcus pneumoniae [1] = assay: Antibacterial activity against inducible macrolide-resistant, constitutive lincosamide and streptogramin-resistant Streptococcus pneumoniae 134 GR M by broth microdilution method
Method in brief: (§1)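 CLSI broth microdilution MIC with automated double dilutions of compound. The medium was supplemented with 5% horse serum in place of lysed blood. Bacteria were pre-grown on appropriate agar plates.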

Streptococcus pneumoniae [2] = assay: Antibacterial activity against efflux-mediated macrolide-resistant Streptococcus pneumoniae Ci137 by broth microdilution method; method in brief: as §1
Streptococcus pyogenes [3] = assay: Antibacterial activity against constitutive macrolide, lincosamide, streptogramin-resistant Streptococcus pyogenes 166 GR-Micro by broth microdilution method; method in brief: as §1
Staphylococcus aureus [4] = assay: Antibacterial activity against inducible macrolide, lincosamide and streptogramin B-resistant Staphylococcus aureus 90256/97 by broth microdilution method
Method in brief: (§2)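 Standard CLSI broth microdilution MIC test with automated double dilutions of compound. Bacteria were pre-grown on appropriate agar plates.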

Staphylococcus aureus [5] = assay: Antibacterial activity against erythromycin-sensitive Staphylococcus aureus ATCC 13709 by broth microdilution method
Method in brief: (§3)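 Broth microdilution following CLSI guidelines, using two-fold serial dilutions of compound. Bacteria were first grown on appropriate agar plates. Read-out is growth inhibition, reported as MIC.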

Moraxella catarrhalis = assay: Antibacterial activity against Moraxella catarrhalis ATCC 23246 by broth microdilution method; method in brief: as §3
Streptococcus pyogenes [6] = assay: Antibacterial activity against inducible macrolide-lincosamide-streptogramin B resistant Streptococcus pyogenes Finland 11 by broth microdilution method; method in brief: as §1
Streptococcus pyogenes [7] = assay: Antibacterial activity against efflux-mediated macrolide-resistant Streptococcus pyogenes Finland 2 by broth microdilution method; method in brief: as §1
Streptococcus pneumoniae [8] = assay: Antibacterial activity against constitutive macrolide, lincosamide, streptogramin-resistant Streptococcus pneumoniae 58 spain by broth microdilution method; method in brief: as §1
Streptococcus pneumoniae [9] = assay: Antibacterial activity against erythromycin-sensitive Streptococcus pneumoniae SP 030 by broth microdilution method
Method in brief: (§4)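 Broth microdilution following CLSI guidelines, except that 5% horse serum replaced lysed blood in the Streptococcus medium. Two-fold serial dilutions of compound were used. Bacteria were first grown on appropriate agar plates. Read-out is growth inhibition, reported as MIC.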

Staphylococcus aureus [10] = assay: Antibacterial activity against constitutive macrolide, lincosamide, streptogramin-resistant Staphylococcus aureus PK2 by broth microdilution method; method in brief: as §2
Staphylococcus aureus [11] = assay: Antibacterial activity against efflux-mediated macrolide-resistant Staphylococcus aureus PK1 by broth microdilution method; method in brief: as §2
Streptococcus pyogenes [12] = assay: Antibacterial activity against erythromycin-sensitive Streptococcus pyogenes 3565 by broth microdilution method; method in brief: as §4
Haemophilus influenzae = assay: Antibacterial activity against Haemophilus influenzae ATCC 49247 by broth microdilution method; method in brief: as §3

SMILES | MIC (Streptococcus pneumoniae [1]) [µg/mL] | MIC (Streptococcus pneumoniae [2]) [µg/mL] | MIC (Streptococcus pyogenes [3]) [µg/mL] | MIC (Staphylococcus aureus [4]) [µg/mL] | MIC (Staphylococcus aureus [5]) [µg/mL] | MIC (Moraxella catarrhalis) [µg/mL] | MIC (Streptococcus pyogenes [6]) [µg/mL] | MIC (Streptococcus pyogenes [7]) [µg/mL] | MIC (Streptococcus pneumoniae [8]) [µg/mL] | MIC (Streptococcus pneumoniae [9]) [µg/mL] | MIC (Staphylococcus aureus [10]) [µg/mL] | MIC (Staphylococcus aureus [11]) [µg/mL] | MIC (Streptococcus pyogenes [12]) [µg/mL] | MIC (Haemophilus influenzae) [µg/mL]
NCCNc1cc2c(cc1F)c(=O)c(C(=O)NCCO)cn2C1CC1 | > 64 | > 64 | > 64 | > 64 | > 64 | > 64 | > 64 | > 64 | > 64 | > 64 | > 64 | > 64 | > 64 | > 64
CC[C@H]1OC(=O)[C@H](C)[C@@H](O[C@H]2C[C@@](C)(OC)[C@@H](OC(=O)CCNCCNc3cc4c(=O)c(C(=O)NCCO)cn(C5CC5)c4cc3Cl)[C@H](C)O2)[C@H](C)[C@@H](O[C@@H]2O[C@H](C)C[C@H](N(C)C)[C@H]2O)[C@](C)(O)C[C@@H](C)CN(C)[C@H](C)[C@@H](O)[C@]1(C)O | 32 (≈ 27.4 µM) | 2 (≈ 1.71 µM) | 32 (≈ 27.4 µM) | > 64 | 4 (≈ 3.43 µM) | 0.5 (≈ 0.428 µM) | 1 (≈ 0.856 µM) | 4 (≈ 3.43 µM) | 16 (≈ 13.7 µM) | ≤ 0.125 | > 64 | > 64 | ≤ 0.125 | 4 (≈ 3.43 µM)
CC[C@H]1OC(=O)[C@H](C)[C@@H](O[C@H]2C[C@@](C)(OC)[C@@H](OC(=O)CCNCCNc3cc4c(cc3F)c(=O)c(C(=O)NCCO)cn4C3CC3)[C@H](C)O2)[C@H](C)[C@@H](O[C@@H]2O[C@H](C)C[C@H](N(C)C)[C@H]2O)[C@](C)(O)C[C@@H](C)CN(C)[C@H](C)[C@@H](O)[C@]1(C)O | 64 (≈ 55.6 µM) | 4 (≈ 3.47 µM) | > 64 | > 64 | 4 (≈ 3.47 µM) | 0.5 (≈ 0.434 µM) | 4 (≈ 3.47 µM) | 16 (≈ 13.9 µM) | 32 (≈ 27.8 µM) | ≤ 0.125 | > 64 | > 64 | ≤ 0.125 | 4 (≈ 3.47 µM)
CC[C@H]1OC(=O)[C@H](C)[C@@H](O[C@H]2C[C@@](C)(OC)[C@@H](OC(=O)CCN(C)CCNc3cc4c(=O)c(C(=O)NCCO)cn(C5CC5)c4cc3Cl)[C@H](C)O2)[C@H](C)[C@@H](O[C@@H]2O[C@H](C)C[C@H](N(C)C)[C@H]2O)[C@](C)(O)C[C@@H](C)CN(C)[C@H](C)[C@@H](O)[C@]1(C)O | 4 (≈ 3.38 µM) | 0.5 (≈ 0.423 µM) | > 64 | > 64 | 2 (≈ 1.69 µM) | 1 (≈ 0.846 µM) | 2 (≈ 1.69 µM) | 2 (≈ 1.69 µM) | 32 (≈ 27.1 µM) | ≤ 0.125 | > 64 | 32 (≈ 27.1 µM) | ≤ 0.125 | 4 (≈ 3.38 µM)
CC[C@H]1OC(=O)[C@H](C)[C@@H](O[C@H]2C[C@@](C)(OC)[C@@H](OC(=O)CCNCCNc3ccc4c(c3)c(=O)c(C(=O)NCCO)cn4C3CC3)[C@H](C)O2)[C@H](C)[C@@H](O[C@@H]2O[C@H](C)C[C@H](N(C)C)[C@H]2O)[C@](C)(O)C[C@@H](C)CN(C)[C@H](C)[C@@H](O)[C@]1(C)O | 32 (≈ 28.2 µM) | 4 (≈ 3.53 µM) | > 64 | > 64 | 4 (≈ 3.53 µM) | 0.5 (≈ 0.441 µM) | 4 (≈ 3.53 µM) | 16 (≈ 14.1 µM) | > 64 | ≤ 0.125 | > 64 | > 64 | 0.25 (≈ 0.221 µM) | 8 (≈ 7.06 µM)
CC[C@H]1OC(=O)[C@H](C)[C@@H](O[C@H]2C[C@@](C)(OC)[C@@H](OC(=O)CCN(C)CCNc3ccc4c(c3)c(=O)c(C(=O)NCCO)cn4C3CC3)[C@H](C)O2)[C@H](C)[C@@H](O[C@@H]2O[C@H](C)C[C@H](N(C)C)[C@H]2O)[C@](C)(O)C[C@@H](C)CN(C)[C@H](C)[C@@H](O)[C@]1(C)O | 4 (≈ 3.49 µM) | 1 (≈ 0.871 µM) | > 64 | > 64 | 2 (≈ 1.74 µM) | 1 (≈ 0.871 µM) | 4 (≈ 3.49 µM) | 4 (≈ 3.49 µM) | > 64 | ≤ 0.125 | > 64 | 64 (≈ 55.8 µM) | 0.25 (≈ 0.218 µM) | 4 (≈ 3.49 µM)
CC[C@H]1OC(=O)[C@H](C)[C@@H](O[C@H]2C[C@@](C)(OC)[C@@H](O)[C@H](C)O2)[C@H](C)[C@@H](O[C@@H]2O[C@H](C)C[C@H](N(C)C)[C@H]2O)[C@](C)(O)C[C@@H](C)CN(C)[C@H](C)[C@@H](O)[C@]1(C)O [AZITHROMYCIN] | > 64 | 8 (≈ 10.7 µM) | > 64 | > 64 | 0.5 (≈ 0.668 µM) | ≤ 0.125 | 16 (≈ 21.4 µM) | 8 (≈ 10.7 µM) | > 64 | ≤ 0.125 | > 64 | > 64 | ≤ 0.125 | 1 (≈ 1.34 µM)

— ChEMBL document CHEMBL1921709, “Synthesis and activity of new macrolones: conjugates between 6(7)-(2'-aminoethyl)-amino-1-cyclopropyl-3-carboxylic acid (2'-hydroxyethyl) amides and 4″-propenoyl-azithromycin” (2011)
